High-throughput results: PubChem, Johns Hopkins Ion Channel Center
MrgX1 agonist: human MrgX1 receptor agonism, primary screen | B-score at 10 µM | MrgX1-HEK293 cells, Fluo-4 calcium fluorescence, agonist mode; stronger effect = higher value | Q96LB2 | 310,000 tested, 0.44% active;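 active means calcium response B-score plate-corrected fluorescence ratio at least 3 library SD, with starting fluorescence B-score inside 5 SD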
Target sequence (Q96LB2 whole entry, looked up): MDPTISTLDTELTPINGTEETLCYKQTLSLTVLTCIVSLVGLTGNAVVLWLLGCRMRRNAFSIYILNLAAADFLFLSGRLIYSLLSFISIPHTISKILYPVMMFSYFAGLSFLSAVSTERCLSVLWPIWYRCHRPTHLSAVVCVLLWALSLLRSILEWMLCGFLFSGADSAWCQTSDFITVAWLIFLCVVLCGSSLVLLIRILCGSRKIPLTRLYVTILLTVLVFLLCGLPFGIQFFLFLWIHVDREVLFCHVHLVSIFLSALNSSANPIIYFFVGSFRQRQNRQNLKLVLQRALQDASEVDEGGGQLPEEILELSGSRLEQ
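Assay system: MrgX1-expressing HEK293 cells / Amount: fifteen thousand cells per well / Doses: test compound in the initial addition of three / Timing: cells plated overnight, dye loaded 0.5 h 37 °C, 0.5 h room temperature / Technique: kinetic calcium dye fluorescence, Fluo-4 NW / Control set: positive and negative controls per plate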
RGS4 inh: human RGS4 inhibition. AID 463165. B-score at 10 µM. P49798. HEK293 M3R/RGS4 inducible, Fluo-4 calcium flux; stronger effect = higher value; triggered by carbachol at its EC20. 310,000 tested, 0.45% active;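 active means B-score, a plate-corrected calcium signal, over three deviations above library mean, with baseline fluorescence within five deviations of library mean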;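 further: RGS4 expression induced by doxycycline in cells with stable M3 receptor; B-score is computed from the integrated fluorescence ratio over baseline after carbachol; higher B-score means a larger calcium signal and so more RGS4 inhibition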
Target sequence (P49798 whole entry, looked up): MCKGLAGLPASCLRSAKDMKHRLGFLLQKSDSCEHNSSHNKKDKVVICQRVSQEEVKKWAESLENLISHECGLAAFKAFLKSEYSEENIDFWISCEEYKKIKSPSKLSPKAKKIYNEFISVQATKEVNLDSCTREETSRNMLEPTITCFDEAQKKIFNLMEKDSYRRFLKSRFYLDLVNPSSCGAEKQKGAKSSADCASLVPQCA
RGS4 pot: potentiators or activators of RGS4; HEK293 M3R/inducible RGS4, carbachol calcium flux Fluo4; stronger effect = lower value; B-score at 10 µM; 310,000 tested, 0.92% active; AID 463111;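 active means B-score of the integrated calcium signal more than 4 SD below the library mean, with starting fluorescence not abnormally high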;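 further: negative B-score means reduced calcium response which marks RGS4 activation or potentiation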
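Material: Inducible-RGS4 HEK293 cells carrying M3 receptor; also added: carbachol at ECmax as muscarinic agonist stimulus; incubation: compound preincubation 20 min at room temperature before agonist; signal: Fluo4-AM (2 µM) calcium-flux fluorescence, kinetic read; measure: integrated calcium ratio converted to B score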
MrgX1 PAM: allosterically activates human MrgX1 receptor signaling; Q96LB2; MrgX1-HEK293, Fluo-4 calcium flux, FDSS; stronger effect = higher value; B-score at 10 µM; 310,000 tested, 0.63% active; AID 588675;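 active means plate-corrected calcium response at least 3 library SD above typical, normal starting fluorescence, not activating the receptor alone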;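 further: compound read alongside a low EC10 to EC30 dose of BAM8-22 agonist; peak minus trough fluorescence over baseline measured at the second addition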
MrgX1 antagonist: human MrgX1 receptor antagonism, primary screen. Q96LB2. MRGX1-HEK293 calcium flux, Fluo-4, BAM8-22 antagonism; stronger effect = lower value. B-score at 10 µM. 310,000 tested, 1.3% active;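 active means calcium-response B-score plate-corrected more than 3 library SD below zero, starting fluorescence within 5 deviations, no agonist response on first addition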;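 further: peak minus trough fluorescence over baseline after final BAM8-22 challenge near maximal dose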
RGS4 block valid: RGS4 inhibitor validation | AID 492999 | HEK293 M3R/RGS4, carbachol calcium Fluo-4 fluorescence; carbachol added at its EC20; 0 = buffer wells, 100 = carbachol control | shares compounds with RGS4 inh | 1,700 tested, 65% active | calcium response, % at 10 µM;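 active means duplicate-averaged calcium response above the buffer-only control mean plus 5 SD of those controls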;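 further: integrated fluorescence ratio F max minus min over baseline F0; higher response in RGS4-induced cells means RGS4 inhibition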
RGS4 uninduced: counter-screen for RGS4 inhibitors: effect in non-induced cells; activity (percent), % at 10 µM; HEK293 M3R non-induced, carbachol calcium Fluo-4; submaximal (EC20) carbachol stimulus; buffer wells 0%, carbachol control wells 100%; 1,900 tested, 20% active; shares compounds with RGS4 inh; call rule not given here;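 further: RGS4 induction absent so cells express M3R without RGS4; higher means more calcium signal and flags a non-specific hit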
M3R basal Ca ctr: signal in non-induced cells without carbachol, RGS4 inhibitor counter-screen; 1,900 tested, 22% active; shares compounds with RGS4 inh; HEK293 M3R/RGS4 non-induced, Fluo-4 calcium, no carbachol; normalised: buffer wells 0%, carbachol wells 100%; calcium response (agonist-mode artifact), % at 10 µM;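 active means duplicate-averaged calcium rise in uninduced cells above buffer wells' mean plus 5 SD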
* = called active by the depositor; i = inactive; . = not tested or not shown. In the library only some 3.5% were active in any assay of this set; here they are far more common.

SMILES | MrgX1 agonist | RGS4 inh | RGS4 pot | MrgX1 PAM | MrgX1 antagonist | RGS4 block valid | RGS4 uninduced | M3R basal Ca ctr
CCCc1[nH]nc2c1C(c1cn[nH]c1-c1ccc(F)cc1)C(C#N)=C(N)O2 (stereo not drawn) | i | 16* | i | i | i | 38%* | 44%* | 15%*
CCOc1cccc(-c2c(C(=O)N/N=C/c3ccc(C)o3)nnn2-c2nonc2N)c1 | i | i | i | i | i | i | i | i
CCN(CC)CCCNC(=S)N(CCO)Cc1cc2cc3c(cc2[nH]c1=O)OCCO3 | i | i | i | i | i | i | i | i
CN(CC(=O)Nc1ccc(Cl)cc1)C(=O)CCc1nc2sc3c(c2c(=O)[nH]1)CCCC3 | i | i | i | i | i | . | . | .
O=c1[nH]c2cc3c(cc2cc1CN(Cc1cccnc1)Cc1nnnn1Cc1ccco1)OCCO3 | i | i | i | i | i | i | i | i
O=c1oc2cc(O)ccc2cc1-c1nc2c(s1)CCc1ccccc1-2 | i | . | . | i | i | . | . | .
O=C(c1ccc(COCC(F)(F)F)o1)N1CCCC1 | i | 5.9* | i | i | i | i | i | i
CC(=O)NS(=O)(=O)c1ccc(NC(=S)NC(=O)C2CCC2)cc1 | . | i | i | . | . | . | . | .
Cc1ccc(S(=O)(=O)N2CCCOC2CNC(=O)C(=O)NC2CCCC2)cc1 (stereo not drawn) | i | i | i | i | i | i | i | i
N#C/C(=C\c1cccs1)C(=O)c1ccccc1Cl | i | 18* | i | i | i | 56%* | i | 8.5%*
O=C(CCl)N(c1ccccc1)c1c[nH]c2ccccc12 | i | i | i | i | i | . | . | .
CCOC(=O)[C@@H]1[C@H]2COc3ccccc3[C@@H]2N2C(=O)N(c3ccc(OC)cc3)C(=O)[C@@]12C | i | i | i | i | i | i | i | i
COC(=O)Cc1[nH]nc2c1C1(C(=O)N(Cc3ccccc3)c3ccccc31)C(C#N)=C(N)O2 (stereo not drawn) | i | i | i | i | i | . | i | i
Cc1ccc(C(=O)N/C(=C\c2ccc(Br)cc2)c2nc(=S)[nH][nH]2)cc1 | i | i | i | i | i | . | i | 11%*
CCOc1ccc(C(=O)NC(C(=O)NCc2cccnc2)C(C)C)cc1 (stereo not drawn) | i | i | i | i | i | . | . | .
CN1C(=O)/C(=C\c2ccncc2)SC1=Nc1ccccc1 | i | 6.3* | i | i | i | 40%* | 56%* | i
CCCC1S/C(=N/N=C/c2cccs2)NC1=O (stereo not drawn) | i | i | i | i | i | . | i | i
CCC(=O)Nc1ccc(C=C(C(C)=O)C(C)=O)cc1 | i | 5* | i | i | i | 56%* | 29%* | 16%*
COc1ccc(C2=Nn3c(nnc3-c3ccccc3)SC2)cc1OC | i | i | i | i | i | . | i | i
Cc1cc(C)c(-n2c(SCC(=O)N3CCOCC3)n[nH]c2=O)c(C)c1 | i | i | i | i | i | . | . | .
CC(Nc1nc(-c2ccc(Cl)cc2)cs1)c1nc2cc(Cl)c(N3CCCCC3)cc2n1CCOCCO (stereo not drawn) | i | i | i | i | i | . | i | i
O=C(c1ccccc1)N1CCN(Cc2ccccc2)CC1 | i | i | i | i | i | . | . | .
c1ccc(Nc2nc3ccccc3n3nnnc23)cc1 | i | i | i | i | i | . | . | .
CC(C)(C)c1ccc(NC(=O)COC(=O)c2ccc(NS(=O)(=O)c3ccc(F)c(F)c3)cc2)cc1 | i | i | i | i | i | . | . | .
COc1cc(C2C3=C(CCCC3=O)Nc3c2c(C)nn3-c2cccc(C)c2)cc(OC)c1O (stereo not drawn) | i | 6.3* | i | i | i | 14%* | 40%* | i
SMILES | MrgX1 agonist | RGS4 inh | RGS4 pot | MrgX1 PAM | MrgX1 antagonist | RGS4 block valid | RGS4 uninduced | M3R basal Ca ctr
COc1cc(N(C)C)c([N+](=O)[O-])cc1C(=O)N1CCOCC1 | i | i | i | i | i | . | . | .
COc1ccc(-c2oc(NC(=O)CCl)c(C#N)c2-c2ccc(OC)cc2)cc1 | i | 11* | i | i | i | 58%* | i | i
O=C(/C=C/c1cccnc1)c1cc(F)ccc1O | i | 5* | i | i | i | 22%* | 72%* | i
COc1ccccc1C(=O)N1CCNC(=O)C1CC(=O)Nc1cccc(C)c1 (stereo not drawn) | i | 5.1* | i | i | i | i | i | i
Cc1ccc(-n2nc3c(=O)n(CC(=O)NCc4cccs4)nc(C)c3c2C)cc1 | i | 4.9* | i | i | i | i | i | i
CCOC(=O)c1ccc(NC(=O)CC2C(=O)N(c3ccc(F)cc3)C(=O)N2CCC(C)C)cc1 (stereo not drawn) | i | i | i | i | i | . | . | .
O=C(/C=C/c1cccnc1)c1ccc([N+](=O)[O-])cc1 | i | 6* | i | i | i | 43%* | 54%* | i
O=C(c1cc(-c2ccccn2)nc2ccc(Br)cc12)N1CCc2ccccc2C1 | . | i | i | . | . | . | . | .
COc1cccc(N2[C@@H](CC(C)=O)c3ccc(/C=C/C(C)=O)cc3S2(=O)=O)c1 | i | 8.2* | i | i | i | 32%* | 54%* | i
C=CCn1nc([N+](=O)[O-])nc1Sc1cccc2cccnc12 | i | 6.2* | i | i | i | 30%* | i | i
CCOC(=O)C1=C(C)N=c2s/c(=C/c3ccc(OCC(=O)O)c(OC)c3)c(=O)n2C1c1ccc(Cl)cc1 (stereo not drawn) | i | i | i | i | i | . | . | .
COc1ccc(CCn2nnnc2CN2CCN(C(=O)c3ccco3)CC2)cc1OC | i | i | i | i | i | . | . | .
O=c1[nH]c(/C=C/c2ccc([N+](=O)[O-])cc2)c([N+](=O)[O-])c(=O)[nH]1 | i | i | i | i | i | i | i | i
COc1ccc(Cl)cc1NC(=O)c1cc(-c2cc(C)ccc2O)n[nH]1 | i | i | i | i | i | i | i | i
O=[N+]([O-])/C=C/c1cn(Cc2ccc(Cl)cc2)c2ccccc12 | i | 8.6* | i | i | i | 24%* | i | 76%*
Cc1cccc(C(=O)NC(=S)Nc2ccccc2C(=O)O)c1 | i | i | i | i | i | . | . | .
Nn1c(Cc2cccc3ccccc23)nnc1SCCOc1ccc(F)cc1 | i | 6.5* | i | i | i | i | i | i
